Results taken from ChEMBL document CHEMBL1926521, “Arylcyanoacrylamides as inhibitors of the Dengue and West Nile virus proteases” (Bioorg Med Chem, 2011).
Calls of active or inactive are those of the source. No cut-off for these calls is given here.

Assays:
[1] = target: Prothrombin (Homo sapiens, UniProt P00734); test: Inhibition of human thrombin using Boc-VPR-AMC as substrate at 25 uM preincubated for 15 mins before substrate addition measured up to 10 mins by spectrofluorimetry
[2] = system: West Nile virus; test: Inhibition of West Nile virus NS2B-NS3 protease expressed in Escherichia coli BL21 lambda (DE3) using Abz-GLKRGG-3-(NO2)Y as substrate at 50 uM preincubated for 15 mins before substrate addition measured up to 15 mins by spectrofluorimetry
Summary of the method: (§1)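 Single-concentration screen against His-tagged NS2B-NS3 protease (Ni²⁺-affinity purified from E. coli). Enzyme was 100 nM for Dengue or 150 nM for West Nile. Inhibitor at 50 µM was preincubated 15 min with enzyme, then internally quenched FRET substrate (final 50 µM) was added. Read at ex 320/em 405 nm for 15 min. Rate taken as RFU/s; % inhibition is the mean of triplicates.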

[3] = system: Dengue virus; test: Inhibition of Dengue virus NS2B-NS3 protease expressed in Escherichia coli BL21 lambda (DE3) using Abz-NleKRRS-3-(NO2)Y as substrate at 50 uM preincubated for 15 mins before substrate addition measured up to 15 mins by spectrofluorimetry; summary of the method: as §1

Row | SMILES | inhibition [1] | inhibition [2] | inhibition [3]
1 | N#Cc1n[nH]nc1-c1ccccc1 | inactive | 11.2% | inactive
2 | N#C/C(=C\c1ccc(O)c(O)c1)C(N)=O | 18.4% | 28.8% | 34.9%
3 | CN(C)c1ccc(/C=C(\C#N)C(N)=S)cc1 | 13.7% | inactive | inactive
4 | N#C/C(=C\c1ccc(N2CCNCC2)cc1)C(N)=O | 26.1% | 45% | 28.6%
5 | N#C/C(=C\c1ccc(C(=O)O)cc1)C(=O)NC1CC1 | 15.9% | 31% | 20%
6 | N#C/C(=C\c1ccc(N2CCOCC2)cc1)C(N)=O | 19.2% | 35.3% | 28.2%
7 | COc1cc(/C=C(\C#N)C(N)=O)cc(OC)c1OC | 17.8% | 19.3% | 15.6%
8 | N#C/C(=C\c1ccc(N2CCCCC2)cc1)C(N)=O | 20% | 24.2% | 14%
9 | CC(C)c1ccc(/C=C(\C#N)C(N)=O)cc1 | 19.4% | 24.6% | 23%
10 | N#C/C(=C\c1ccc([N+](=O)[O-])cc1)C(N)=O | inactive | 10.5% | inactive
11 | N#C/C(=C\c1ccc(Br)cc1)C(=O)NC1CC1 | inactive | 22.6% | 10.9%
12 | N#C/C(=C\c1sccc1Br)C(N)=O | 10.1% | 19.3% | 18.4%
13 | CN(C)c1ccc(C=C(C#N)C#N)cc1 | 16.3% | 8.8% | 8.7%
14 | CN1CCN(c2c(F)c(F)c(/C=C(\C#N)C(N)=O)c(F)c2F)CC1 | 28.5% | 31.9% | 19.2%
15 | CN1CCN(c2ccc(/C=C(\C#N)C(N)=O)cc2)CC1 | 22% | 40.9% | 32.3%
16 | N#C/C(=C\c1ccc(Br)cc1)C(N)=O | 13.6% | 15.9% | 11.6%
17 | N#C/C(=C\c1ccc(C(=O)N2CCCCC2)cc1)C(N)=O | inactive | 24% | 22.3%
18 | N#C/C(=C\c1cccc(C(=O)O)c1)C(=O)NC1CC1 | 11.9% | 20.1% | 20.2%
19 | N#C/C(=C\c1ccc(N2CCOCC2)s1)C(N)=O | 38.6% | 29.1% | 23.2%

Row | SMILES | inhibition [1] | inhibition [2] | inhibition [3]
20 | CN1CCN(c2ccc(/C=C(\C#N)C(=O)NC3CC3)cc2)CC1 | 21.8% | 47.8% | 37.4%
21 | N#C/C(=C\c1ccc(Br)s1)C(=O)NC1CC1 | 17.9% | 10.5% | inactive
22 | N#C/C(=C\c1cc(O)c(O)c([N+](=O)[O-])c1)C(N)=O | 22.5% | 28.2% | 24.3%
23 | CN(C)c1ccc(/C=C(\C#N)C(=O)N2CCOCC2)cc1 | 25.1% | 38.1% | 43.3%
24 | N#C/C(=C\c1ccc(C(=O)N2CCOCC2)cc1)C(=O)NC1CC1 | 9% | 23% | 22.9%
25 | CC(C)c1ccc(/C=C(\C#N)C(=O)NCc2ccccn2)cc1 | 11.6% | 39.5% | 24.9%
26 | N#C/C(=C\c1ccc(O)cc1)C(=O)NCC1CCCO1 (stereo not given) | 16.8% | 44.4% | 46.4%
27 | CN(C)c1ccc(/C=C(\C#N)C(=O)O)cc1 | 13.3% | 46.5% | 38.7%
28 | CN(C)c1ccc(CC(C#N)C(N)=O)cc1 (stereo not given) | inactive | 16.2% | 7.1%
29 | N#C/C(=C\c1ccc(Br)s1)C(N)=O | 26.3% | 19.2% | 20.2%
30 | N#C/C(=C\c1ccc(O)cc1)C(=O)N1CCOCC1 | 18% | 49.9% | 32.2%
31 | N#C/C(=C\c1ccc(O)cc1)C(=O)NCc1ccccn1 | 18.9% | 41.8% | 46.6%
32 | N#C/C(=C\c1ccc(Cl)s1)C(N)=O | 27.9% | 23.8% | 22%
33 | N#C/C(=C\c1ccc(Cl)cc1Cl)C(N)=O | 8.5% | 10.7% | 14.7%
34 | CCN(CC)C(=O)/C(C#N)=C/c1cc(O)c(O)c([N+](=O)[O-])c1 | 21.9% | 32.4% | 21%
35 | CN(C)c1ccc(/C=C(\C#N)C(=O)NCC2CCCO2)cc1 (stereo not given) | 19.8% | 28.1% | 23.3%
36 | N#C/C(=C\c1cccc(C(=O)NC2CC2)c1)C(=O)NC1CC1 | 8% | 19.1% | 10.8%
37 | COc1cc(CC(C#N)C(N)=O)cc(OC)c1OC (stereo not given) | inactive | inactive | inactive
38 | N#CC(Cc1ccc(N2CCOCC2)cc1)C(N)=O (stereo not given) | inactive | 7.9% | inactive

The remaining lines, values ahead:

Row | inhibition [1] | inhibition [2] | inhibition [3] | SMILES
39 | 10.1% | 13.8% | inactive | CC(C)/C(=C(\C#N)C(N)=O)c1ccccc1
40 | 12.5% | 9.3% | 15% | N#C/C(=C\c1ccccc1)C(N)=O
41 | 11.1% | 15.3% | 6.7% | CCC/C(=C(/C#N)C(N)=O)c1ccccc1
42 | 16.4% | 33.4% | 23.7% | N#C/C(=C\c1c[nH]c2ccccc12)C(N)=O
43 | 7.3% | 13.7% | inactive | C/C(=C(/C#N)C(N)=O)c1ccccc1
44 | inactive | 21.9% | 16.8% | C/C(=C(/C#N)C(N)=O)c1ccc(O)cc1
45 | inactive | 22.8% | 32.2% | Cc1ccc(/C=C(\C#N)C(N)=O)cc1
46 | 9.7% | 18.4% | 9% | C/C(=C(\C#N)C(N)=O)c1ccccc1
47 | 8.7% | 21.7% | 22.1% | N#C/C(=C\c1ccc(CO)cc1)C(N)=O
48 | 16.7% | inactive | inactive | CC(C)/C(=C(/C#N)C(N)=O)c1ccccc1
49 | 6.9% | 16% | 7.6% | CCC/C(=C(\C#N)C(N)=O)c1ccccc1
50 | 13.2% | 23.8% | 17.1% | N#C/C(=C\c1ccc(C(=O)O)cc1)C(N)=O
51 | 15.7% | 23.9% | 28.4% | N#C/C(=C\c1cccs1)C(N)=O
52 | inactive | inactive | inactive | C/C(=C\c1ccccc1)CC(C#N)C(N)=O (stereo not given)
53 | 9.8% | 18.1% | 15.7% | N#C/C(=C\c1cccc(O)c1)C(N)=O
54 | 10.3% | 24.1% | 23.2% | N#C/C(C(N)=O)=C1\CCc2ccccc21
55 | 16% | inactive | inactive | COc1cc(/C=C(\C#N)C(N)=O)ccc1OCc1ccccc1
